One may read the logD as lipophilicity at a set pH, counting ionised and neutral species. Higher therefore signals higher lipophilicity. Usually Ki stands for the dissociation constant of the complex between target and ligand, obtained from inhibition or displacement. Lower therefore signals a stronger hold on the target. By logP is commonly meant a log measure of how a compound divides between an organic and an aqueous phase.

Data set [1] addresses Glutamate receptor ionotropic, NMDA 2B (Rattus norvegicus) (UniProt Q00960). The data set can be described thus: Binding affinity to NR2B receptor in rat cerebellum at 0.09 to 0.14 nM after 30 mins by autoradiography in presence of DTG relative to control. Type of data set: tissue-based. To be noted: tested as the 125I-labelled form. A digest of the protocol:
(§1)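 Rinsed three times 3 min in cold buffer with 1% BSA, dipped in cold water, air-dried, exposed to imaging plates; PSL per mm² in ROIs. Expressed as % control binding; at least triplicate slices from three rats.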

Data set [2] is described as follows: Octanol-buffer partition coefficient, log D of the compound at pH 7.4. Type of data set: physicochemical.
The target in data set [3] is Glutamate receptor ionotropic, NMDA 2B (Rattus norvegicus) (UniProt Q00960). Put plainly: Binding affinity to NR2B receptor in rat hippocampus at 0.09 to 0.14 nM after 30 mins by autoradiography in presence of prazosin relative to control. The note with it: tested as the 125I-labelled form. Type of data set: tissue-based. The method in brief:
as §1

The target is the same in data set [4]. The data set can be described thus: Binding affinity to NR2B receptor in rat cerebral cortex at 0.09 to 0.14 nM after 30 mins by autoradiography in presence of prazosin relative to control. Type of data set: tissue-based. To be noted: tested as the 125I-labelled form. The method in brief: as §1
The target is the same in data set [5]. Put plainly: Binding affinity to NR2B receptor in rat cerebellum at 0.09 to 0.14 nM after 30 mins by autoradiography in presence of prazosin relative to control. Type of data set: tissue-based. The note with it: tested as the 125I-labelled form. A digest of the protocol:
as §1

For data set [6] the target is unchanged. Put plainly: Binding affinity to NR2B receptor in rat cerebral cortex at 0.09 to 0.14 nM after 30 mins by autoradiography in presence of DTG relative to control. Type of data set: tissue-based. The note with it: tested as the 125I-labelled form. A digest of the protocol:
as §1

Data set [7] shares this target. The data set can be described thus: Binding affinity to NR2B receptor in rat hippocampus at 0.09 to 0.14 nM after 30 mins by autoradiography in presence of DTG relative to control. Type of data set: tissue-based. The note with it: tested as the 125I-labelled form. The method in brief:
as §1

Data set [8] shares this target. The data set can be described thus: Binding affinity to NR2B receptor in rat cerebral cortex at 0.09 to 0.14 nM after 30 mins by autoradiography in presence of Ro-256981 relative to control. Type of data set: tissue-based. To be noted: tested as the 125I-labelled form. The method in brief: as §1
Data set [9] has the same target. The data set can be described thus: Binding affinity to NR2B receptor in rat cerebellum at 0.09 to 0.14 nM after 30 mins by autoradiography in presence of Ro-256981 relative to control. The note with it: tested as the 125I-labelled form. Type of data set: tissue-based. The method in brief:
as §1

The target in data set [10] is Glutamate receptor ionotropic, NMDA 2B (Rattus norvegicus, UniProt Q00960). Put plainly: Displacement of [3H]ifenprodil from NR2B receptor in rat cortical synaptic membranes. Type of data set: cell membranes, Membrane. (In general: Displacement assays read how much labelled ligand stays bound in the presence of the test substance.)
A short description of data set [11]: Lipophilicity, log P of the compound. Type of data set: physicochemical. To be noted: octanol/water.
The target in data set [12] is Glutamate receptor ionotropic, NMDA 2B (Rattus norvegicus) (UniProt Q00960). Put plainly: Binding affinity to NR2B receptor in rat hippocampus at 0.09 to 0.14 nM after 30 mins by autoradiography in presence of Ro-256981 relative to control. Type of data set: tissue-based. The note with it: tested as the 125I-labelled form. The method in brief: as §1

The structures appear in SMILES notation.

Sequence of Glutamate receptor ionotropic, NMDA 2B (Rattus norvegicus) (Q00960 27-1482 limits assumed): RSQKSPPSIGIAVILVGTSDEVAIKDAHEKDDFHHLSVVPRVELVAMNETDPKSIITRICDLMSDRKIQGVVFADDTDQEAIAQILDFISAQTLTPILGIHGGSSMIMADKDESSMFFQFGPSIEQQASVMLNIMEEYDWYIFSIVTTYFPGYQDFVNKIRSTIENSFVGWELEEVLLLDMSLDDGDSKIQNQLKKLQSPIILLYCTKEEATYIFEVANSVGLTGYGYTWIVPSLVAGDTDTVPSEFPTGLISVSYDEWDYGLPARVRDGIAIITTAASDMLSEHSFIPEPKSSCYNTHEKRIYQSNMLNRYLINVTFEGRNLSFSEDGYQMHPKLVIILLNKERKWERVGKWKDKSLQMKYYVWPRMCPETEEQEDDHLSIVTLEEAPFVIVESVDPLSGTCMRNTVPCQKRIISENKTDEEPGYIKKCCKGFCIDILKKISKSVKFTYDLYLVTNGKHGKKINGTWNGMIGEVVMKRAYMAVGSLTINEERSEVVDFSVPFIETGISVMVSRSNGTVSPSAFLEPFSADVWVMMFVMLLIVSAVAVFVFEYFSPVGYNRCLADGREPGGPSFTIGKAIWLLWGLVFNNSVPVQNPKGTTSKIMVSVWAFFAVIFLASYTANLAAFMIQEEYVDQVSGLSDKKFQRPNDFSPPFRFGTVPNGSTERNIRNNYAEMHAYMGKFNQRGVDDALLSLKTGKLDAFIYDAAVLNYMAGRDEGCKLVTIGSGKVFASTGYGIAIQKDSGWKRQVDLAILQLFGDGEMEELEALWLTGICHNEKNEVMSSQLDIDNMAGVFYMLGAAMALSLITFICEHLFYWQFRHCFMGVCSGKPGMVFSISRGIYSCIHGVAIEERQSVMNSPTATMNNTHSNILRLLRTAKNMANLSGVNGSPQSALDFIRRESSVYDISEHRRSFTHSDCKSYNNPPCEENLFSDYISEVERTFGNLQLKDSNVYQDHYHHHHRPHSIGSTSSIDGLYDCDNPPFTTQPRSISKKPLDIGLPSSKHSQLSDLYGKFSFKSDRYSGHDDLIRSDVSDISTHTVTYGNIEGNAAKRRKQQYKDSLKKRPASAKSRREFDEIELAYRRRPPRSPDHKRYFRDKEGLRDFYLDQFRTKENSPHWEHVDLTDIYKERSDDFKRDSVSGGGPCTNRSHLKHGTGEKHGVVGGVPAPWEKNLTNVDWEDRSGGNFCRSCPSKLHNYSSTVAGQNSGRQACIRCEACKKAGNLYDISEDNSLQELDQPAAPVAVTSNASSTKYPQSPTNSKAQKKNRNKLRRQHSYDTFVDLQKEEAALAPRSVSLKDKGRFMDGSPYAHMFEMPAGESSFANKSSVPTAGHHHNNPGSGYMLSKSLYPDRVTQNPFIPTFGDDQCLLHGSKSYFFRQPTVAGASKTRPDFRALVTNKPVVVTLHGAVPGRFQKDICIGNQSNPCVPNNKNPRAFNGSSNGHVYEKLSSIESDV
Sequence of Glutamate receptor ionotropic, NMDA 2B (Q00960 whole entry): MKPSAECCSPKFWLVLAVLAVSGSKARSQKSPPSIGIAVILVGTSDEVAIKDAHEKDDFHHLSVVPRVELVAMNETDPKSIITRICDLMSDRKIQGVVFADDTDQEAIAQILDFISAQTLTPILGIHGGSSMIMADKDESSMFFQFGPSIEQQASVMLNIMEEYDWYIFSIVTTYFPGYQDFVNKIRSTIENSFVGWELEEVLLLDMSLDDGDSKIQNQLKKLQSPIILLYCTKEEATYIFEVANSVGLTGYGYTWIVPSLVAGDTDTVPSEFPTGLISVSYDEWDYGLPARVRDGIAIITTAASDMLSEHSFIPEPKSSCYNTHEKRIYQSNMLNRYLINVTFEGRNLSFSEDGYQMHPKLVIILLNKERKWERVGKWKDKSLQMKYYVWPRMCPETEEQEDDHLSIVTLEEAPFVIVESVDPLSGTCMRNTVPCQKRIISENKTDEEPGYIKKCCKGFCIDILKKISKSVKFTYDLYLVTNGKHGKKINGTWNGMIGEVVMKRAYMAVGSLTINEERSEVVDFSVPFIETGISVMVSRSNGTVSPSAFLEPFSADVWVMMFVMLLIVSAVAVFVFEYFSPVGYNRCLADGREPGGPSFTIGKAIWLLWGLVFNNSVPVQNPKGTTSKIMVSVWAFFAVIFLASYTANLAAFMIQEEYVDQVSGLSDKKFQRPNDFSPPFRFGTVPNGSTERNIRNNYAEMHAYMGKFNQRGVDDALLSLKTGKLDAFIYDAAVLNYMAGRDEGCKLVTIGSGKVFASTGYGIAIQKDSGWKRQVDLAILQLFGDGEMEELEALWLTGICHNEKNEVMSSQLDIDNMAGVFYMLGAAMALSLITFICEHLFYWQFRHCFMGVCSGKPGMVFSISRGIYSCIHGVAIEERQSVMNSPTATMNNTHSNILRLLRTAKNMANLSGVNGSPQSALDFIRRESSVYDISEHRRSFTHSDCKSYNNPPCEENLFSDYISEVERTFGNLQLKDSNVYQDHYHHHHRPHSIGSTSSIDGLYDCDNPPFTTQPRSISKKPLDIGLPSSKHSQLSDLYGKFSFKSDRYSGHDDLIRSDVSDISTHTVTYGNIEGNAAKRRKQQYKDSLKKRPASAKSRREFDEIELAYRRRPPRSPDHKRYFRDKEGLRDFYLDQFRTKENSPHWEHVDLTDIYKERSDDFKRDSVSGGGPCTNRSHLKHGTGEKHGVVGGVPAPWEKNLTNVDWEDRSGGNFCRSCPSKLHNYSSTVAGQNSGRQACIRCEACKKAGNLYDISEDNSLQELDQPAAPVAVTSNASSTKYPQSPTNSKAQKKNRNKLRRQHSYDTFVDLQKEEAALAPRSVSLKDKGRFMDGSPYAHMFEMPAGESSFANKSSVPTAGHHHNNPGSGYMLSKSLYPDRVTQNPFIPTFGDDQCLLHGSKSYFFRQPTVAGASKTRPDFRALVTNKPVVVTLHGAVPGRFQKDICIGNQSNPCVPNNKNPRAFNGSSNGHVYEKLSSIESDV

As for `Oc1ccc2nc(CN3CCC(Cc4ccc(I)cc4)CC3)[nH]c2c1`, the Activity came out at 101% in [1]; 92.6% in data set [3]; 95.6% in data set [4]; 103% in data set [5]; 93.5% in [6]; 105% in data set [7]. Also, the Activity is 58.3% in [8], 91.8% in [9] and 50.9% in data set [12]. For the same compound, the logD in data set [2] stood at 3.95. The compound also registered an inhibition constant Ki in data set [10] of 7.28 nM. This compound also gave a logP in data set [11] of 3.95.

The values are drawn from ChEMBL document CHEMBL1268917, “Synthesis and biological evaluation of radio-iodinated benzimidazoles as SPECT imaging agents for NR2B subtype of NMDA receptor” (Bioorg Med Chem, 2010).
